The list is not random: actives were taken first. Their share in the collection is about 2.5%.
PfGluPho inh – PfG6PD (Plasmodium falciparum) enzyme inhibition | AID 504690 | inhibition, % at 20 µM | PfGluPho enzyme, NADPH resazurin-diaphorase fluorescence | 350,000 tested, 0.78% active;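 active = inhibition reaching at least a set limit at 20 µM in the primary screen, cut at about 59% in these data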;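 note: 0% = DMSO wells with substrate and 100% = DMSO wells lacking glucose-6-phosphate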
HKDC1 inhibitor – inhibitors of human hexokinase HKDC1; Q2TB90; recombinant HKDC1, G6PDH/diaphorase resazurin coupled fluorescence; inhibition, % at 20 µM; 340,000 tested, 0.16% active;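 active = inhibition above about 35% when tested at 20 µM, limit read from the data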;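 note: plate controls were DMSO wells with enzyme for no effect and DMSO wells lacking enzyme for full effect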
Target sequence (Q2TB90 whole entry, looked up): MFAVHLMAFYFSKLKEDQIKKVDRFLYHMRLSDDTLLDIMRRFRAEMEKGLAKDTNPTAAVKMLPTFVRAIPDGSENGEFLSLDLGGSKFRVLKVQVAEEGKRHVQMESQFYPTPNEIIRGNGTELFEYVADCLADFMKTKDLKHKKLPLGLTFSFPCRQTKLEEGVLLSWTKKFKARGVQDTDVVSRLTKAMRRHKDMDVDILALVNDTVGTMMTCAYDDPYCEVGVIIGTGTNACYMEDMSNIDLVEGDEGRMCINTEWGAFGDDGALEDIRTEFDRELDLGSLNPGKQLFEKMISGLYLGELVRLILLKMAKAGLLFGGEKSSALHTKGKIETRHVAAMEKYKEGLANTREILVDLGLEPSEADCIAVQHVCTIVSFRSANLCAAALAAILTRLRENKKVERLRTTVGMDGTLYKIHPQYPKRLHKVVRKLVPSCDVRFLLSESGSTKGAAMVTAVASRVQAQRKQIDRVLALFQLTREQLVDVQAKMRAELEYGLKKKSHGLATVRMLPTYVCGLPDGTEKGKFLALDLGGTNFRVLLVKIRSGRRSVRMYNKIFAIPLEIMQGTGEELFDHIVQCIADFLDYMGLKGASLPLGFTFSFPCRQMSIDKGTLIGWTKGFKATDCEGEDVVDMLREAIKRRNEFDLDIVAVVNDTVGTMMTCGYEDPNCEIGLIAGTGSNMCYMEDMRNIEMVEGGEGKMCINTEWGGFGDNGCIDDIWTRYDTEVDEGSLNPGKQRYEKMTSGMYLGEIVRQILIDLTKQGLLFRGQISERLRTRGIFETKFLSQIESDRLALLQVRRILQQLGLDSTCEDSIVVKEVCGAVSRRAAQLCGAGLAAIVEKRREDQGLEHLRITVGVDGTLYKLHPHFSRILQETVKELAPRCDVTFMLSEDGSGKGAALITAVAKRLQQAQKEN
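Test system: HK5 enzyme. Quantity: 5 µg/mL HK5 final. Reagent: glucose and ATP substrates. Schedule: 90 min reaction incubation at room temperature, dark. Technique: resazurin-to-resorufin fluorescence via G6PDH and diaphorase coupling, 525/613 nm. Control set: DMSO wells with and without enzyme mix.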
EP2 antag – blocks the human prostaglandin E2 receptor EP2; 260,000 tested, 0.52% active; P43116; C6 glioma cells expressing human EP2, cAMP TR-FRET; cells stimulated with saturating PGE2; inhibition, % at 25 µM;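 active = percent inhibition above 40 after rounding to a whole number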;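 note: rat C6 glioma host cells with rolipram phosphodiesterase inhibitor present; the protocol text gives 20 µM as final concentration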
EP2 modulator – modulators of human EP2 prostaglandin E2 receptor; 260,000 tested, 0.83% active; induction, % at 25 µM; EP2-expressing cells, cAMP HTRF FRET, PGE2 co-stimulation; P43116;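 active = compounds whose cAMP rise, as percent of the full-agonist control response, exceeds 60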;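 note: rat C6 glioma line stably carrying human EP2 under a CMV promoter; the protocol text gives 20 µM as final concentration; 100% = response of wells given 1 µM PGE2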
TbHK1 inh – blocks Trypanosoma brucei hexokinase 1 activity | inhibition, % at 10 µM | recombinant TbHK1, G6PDH-coupled NADH A340 | 220,000 tested, 0.11% active;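 active = inhibition of 50% or more in the single-dose primary screen; inactive = inhibition below 50%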
PHOSPHO1 inh – PHOSPHO1 (human) inhibition. recombinant PHOSPHO1, absorbance phosphatase assay. inhibition, % at 13.3 µM. 290,000 tested, 1.1% active; in the data active = inhibition above about 60%
HKDC1 act conf – HKDC1 (human) activation, single-dose confirmed | 740 tested, 14% active | recombinant HKDC1, G6PDH/diaphorase resazurin fluorescence; stronger effect = lower value | shares compounds with HKDC1 inhibitor | inhibition, % at 20 µM;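 active = inhibition at or below a set negative limit, negative inhibition meaning the enzyme was activated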
The depositor's hits bear a star; x = no result given.

SMILES	PfGluPho inh	HKDC1 inhibitor	EP2 antag	EP2 modulator	TbHK1 inh	PHOSPHO1 inh	HKDC1 act conf
Cc1ccc(OCC(=O)Nc2oc(-c3ccccc3)c(-c3ccccc3)c2C#N)cc1	-20.4	4.3	12.1	x	-3.6	x	x
O=C(Nc1cccc(NC(=O)c2ccc3c(c2)OCCO3)c1)c1ccccc1	x	x	18.6	-133.8	x	x	x
CC(C)OCC1CC(CC(=O)Nc2nncs2)C(=O)O1 (stereo not given)	x	x	8.2	4.1	x	x	x
CCOc1ccc(NC(=O)Nc2cc(-c3ccccc3)sc2C(=O)OC)cc1	4.6	-2.8	10.4	9.1	-10.5	-8.8	x
Cc1ccccc1N=C1NN=C(c2ccccc2F)CS1	7.7	-46.8	4.8	6.7	-8.6	3.2	-40.3*
COc1cc(OC)c(OC)cc1CNc1n[nH]c2nc(C)cc(C(F)(F)F)c12	x	x	3.1	-92.7	x	x	x
NC(=S)Nc1cccc(-c2n[nH]c(=S)o2)c1	-3.3	-9.2	26.2	-0.5	-5.0	-55.6	x
CC(C)OCC(O)CN1CCN(CC2(c3ccc(Cl)cc3)CC2)CC1 (stereo not given)	x	x	3.4	18.6	x	x	x
O=C(N/N=C/c1ccc[nH]1)c1sc2ccccc2c1Cl	1.3	-41.5	13.3	-29.3	-2.0	25.8	-29.9
Clc1ccccc1/C=N/NC1=Nc2cccc3cccc1c23	0.0	-1.5	2.4	5.4	9.1	2.4	x
Oc1ccc(O)c(Cc2nc3ccccc3s2)c1	17.1	45.4*	7.0	-20.8	3.6	-7.6	36.8
CN1CCN(c2ccccc2NC(=O)c2ccc(F)cc2)CC1	0.9	-0.1	1.1	-17.4	-3.0	33.4	x
O=C(/C=C/c1cccs1)NC(=S)NNC(=O)c1ccccc1O	-49.0	-38.0	15.2	-2.0	-17.3	-31.5	x
O=C(CCl)N(c1ccc(Cl)cc1)c1c[nH]c2ccccc12	17.8	40.8*	11.2	-24.7	-1.3	21.7	5.8
CCCCC(=O)NC(c1ccc(N(CC)CC)cc1)c1ccc2cccnc2c1O (stereo not given)	-12.3	-46.3	x	x	x	22.0	-59.3*
CCN=C1S/C(=C\c2cn(CC)c3ccccc23)C(=O)N1CC	31.9	1.7	3.8	32.5	-6.8	-5.0	x
COc1cc2cc(CN(C(=O)Nc3ccccc3)C3CCCCC3)c(=O)[nH]c2cc1OC	x	x	12.4	-90.0	x	x	x
CC(=O)OC1CC[C@@]2(C)C(CCC3C2CC(=O)[C@@]2(C)C3CC3CC(C)=CC(=O)C32)C1 (stereo not given in full)	12.4	-4.4	6.2	54.4	-4.2	27.3	x
COc1ccc(OC)c2[nH]c(=O)c(CCNC(=O)c3cc4ccccc4o3)cc12	22.8	38.5*	13.6	-5.4	-2.0	-2.3	59.6
C=CC(=O)N1c2c(OC)cccc2C(=C2SC(C(=O)OC)=C(C(=O)OC)S2)C(=S)C1(C)C	x	x	12.4	41.5	x	x	x
O=C(NCCN1CCC(O)(c2cccc(F)c2)CC1)c1ccc2c(c1)CCCC2	x	x	5.5	-61.7	x	x	x
COCCCn1c(N)c(-c2nc3ccccc3n2C)c2nc3ccccc3nc21	11.3	-2.3	10.2	-17.8	-35.1	-6.0	x
O=C1C(N2CCOCC2)=C(n2nnc3ccccc32)C(=O)c2ccccc21	56.1	43.3*	40.0*	-2.6	-11.3	24.9	54.8
COc1ccc(NC(=S)N(Cc2cc3cc(C)c(C)cc3[nH]c2=O)C2CCCCC2)cc1	x	x	2.9	-1.5	x	x	x
CC(=O)c1cccc(S(=O)(=O)N2CCC3(CC2)Nc2ccccc2-n2cccc23)c1	x	x	x	-90.9	x	x	x
SMILES	PfGluPho inh	HKDC1 inhibitor	EP2 antag	EP2 modulator	TbHK1 inh	PHOSPHO1 inh	HKDC1 act conf
O=C1c2ccccc2C(=O)c2c1cccc2-n1nnc2ccccc21	7.2	2.6	1.6	18.6	-7.6	-108.7	x
O=C(O)c1ccc2c(c1)C(=O)N(c1cccc(-c3nc4ccccc4s3)c1)C2=O	-24.8	33.5	6.9	-47.7	-13.3	-25.1	-10.6
CC(O)[C@H](NC(=O)C1CCN(C(=O)[C@H](Cc2ccccc2)NC(=O)OC(C)(C)C)CC1)C(=O)O (stereo not given in full)	-8.8	-0.5	x	x	x	20.3	x
COc1ccc2nc(SCC(=O)N3c4ccc(F)cc4CCC3C)c(C#N)cc2c1 (stereo not given)	x	x	9.3	-1.2	x	x	x
O=C(Nc1cccc(-c2cn3ccccc3n2)c1)c1cnccn1	18.2	2.6	17.2	-8.4	-2.0	1.1	x
Cc1ccc(C)c(N(C(=O)c2snc(C(N)=O)c2N)C(C)C(=O)NC2CCCC2)c1 (stereo not given)	x	x	9.0	-102.6	x	x	x
S=C(NN=C(c1ccccc1)c1ccccn1)N(Cc1ccccn1)Cc1ccccn1	47.0	-46.0	x	x	x	x	-59.4*
Cc1c(C(=O)Nc2ccccc2)cn2c(nc3ccccc32)c1C#N	-11.2	6.9	11.0	-26.5	9.2	-5.1	x
COc1ccc(-c2oc(NC(=O)CCl)c(C#N)c2-c2ccc(OC)cc2)cc1	-30.4	46.1*	19.2	8.9	-10.1	24.1	20.9
C=CCn1c(SCC(=O)Nc2sc3c(c2C#N)CCC(C)C3)nc2cc(C(=O)O)ccc2c1=O (stereo not given)	-47.2	39.0*	x	x	x	x	32.7
Cc1ccccc1C(=O)Nc1ccc2c(C#N)c3nc4ccccc4nc3n2c1	18.5	37.1*	15.6	-35.2	4.1	-10.5	6.7
COc1ccc(NC(=O)CSc2nc(-c3ccccc3)cc(C(F)(F)F)n2)c(OC)c1	x	x	4.1	-71.4	x	x	x
CS(=O)(=O)c1ccc(C(=O)OCC(=O)NC(=O)Cc2ccccc2)cc1	0.5	34.8	x	x	x	x	-19.4
O=C(O)c1cccc(-n2cccc2/C=C2/NC(=O)N(c3ccc(Cl)cc3)C2=O)c1	18.1	60.6*	13.0	20.8	46.2	16.1	36.7
Cc1ccc(/C=C/C(=O)c2ccc([N+](=O)[O-])o2)cc1	36.0	46.0*	x	x	x	x	19.4
CCOC(=O)N1C/C(=C\c2ccccc2)C(=O)/C(=C/c2ccccc2)C1	30.5	32.8	12.8	-22.0	-10.5	31.6	10.9
COc1ccc(OC(=O)N2C/C(=C/c3ccccc3)C(=O)/C(=C\c3ccccc3)C2)cc1	14.0	36.4*	x	x	x	x	2.1
CCn1c(COc2ccc(Cl)cc2)nnc1SCc1ccc(C#N)cc1	1.2	-1.7	10.1	-5.9	-2.5	46.5	x
CN(C)CC1CCC/C(=C\c2ccc(OC(=O)c3ccc(Cl)cc3)cc2)C1=O (stereo not given)	31.3	36.6*	x	x	x	x	-6.6
CC1C/C(=C/c2ccncc2)C(=O)/C(=C/c2ccncc2)C1 (stereo not given)	9.0	43.5*	6.6	-81.2	-17.6	-7.5	-4.5
O=C(O)C(=O)N1CCCC1	x	x	24.4	-10.6	x	x	x
Cc1ccc(CN2CCN(Cc3ccc(O)cc3)CC2CCO)o1 (stereo not given)	1.9	-7.3	2.3	4.8	-3.4	26.2	x
